Measured values as given in ChEMBL document CHEMBL1128326, “N-acylated alpha-amino acids as novel oral delivery agents for proteins” (1995).

Key:
Rattus norvegicus [1] = test: The compound was tested for oral delivery of calcitonin, activity is measured as reduction in serum calcium levels at 400 mg/kg and dose of calcitotin is 10 ug/kg; assay type: functional
In short: (§1)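 Male Sprague-Dawley rats (125–150 g; groups of 6–7) were anesthetized with ketamine 44 mg/kg plus thiazine 0.5 mg/kg. They were given an aqueous pH 7.2 solution of compound with salmon calcitonin (400 mg/kg and 10 μg/kg) by oral gavage at 2 mL/kg. Control groups received calcitonin alone or compound alone. Tail-artery blood was sampled serially, and serum calcium was measured with a kit; results are % decrease, mean ± SE.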

Rattus norvegicus [2] = species: Rattus norvegicus; test: The compound was tested for oral delivery of interferon-alpha in rats.
Rattus norvegicus [3] = test: The compound was tested for oral delivery of interferon-alpha in rats.(compound dose=400 mg/kg; inf-alpha dose= 500 ug/kg)
[4] = biological target: Serine protease 1 (Homo sapiens) (UniProt P07477); test: The compound was tested for inhibitory activity against trypsin, activity is expressed as %inhibition.; conditions: concentration not given here
In short: (§2)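 Trypsin activity was taken from USP pancreatin at 1 mg/mL final, in 50 mM potassium phosphate pH 7.6 at 37 °C. Test compound was preincubated with enzyme for 10 min. The reaction was started with N-benzoyl-L-arginine p-nitroanilide (300 μM final), and p-nitroaniline formation was followed at 400 nm over 12 min. Percent inhibition was calculated at 12 min from reaction rates versus compound-free controls.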

Rattus norvegicus [5] = test: The compound was tested for oral delivery of interferon-alpha in rats.(compound dose=400 mg/kg; inf-alpha dose= 250 ug/kg)
Rattus norvegicus [6] = species: Rattus norvegicus; test: The compound was tested for oral delivery of calcitonin, activity is measured as reduction in serum calcium levels.; assay type: functional; set-up: unit not given beside the values; in short: as §1
Rattus norvegicus [7] = test: The compound was tested for oral delivery of interferon-alpha in rats.(compound dose=800 mg/kg; inf-alpha dose= 1 mg/kg)
[8] = biological target: Serine protease 1 (Homo sapiens) (UniProt P07477); test: The compound was tested for inhibitory activity against trypsin at 10 mg/mL; in short: as §2

Serine protease 1 (Homo sapiens), sequence (P07477 whole entry): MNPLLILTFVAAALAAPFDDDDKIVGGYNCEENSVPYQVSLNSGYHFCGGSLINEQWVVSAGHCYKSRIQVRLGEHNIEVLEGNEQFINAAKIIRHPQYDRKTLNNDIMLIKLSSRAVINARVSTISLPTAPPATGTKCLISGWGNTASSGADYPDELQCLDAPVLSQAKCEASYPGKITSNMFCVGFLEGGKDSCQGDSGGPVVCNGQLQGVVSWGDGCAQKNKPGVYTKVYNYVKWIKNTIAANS

Row | SMILES | Ca2+ reduction (Rattus norvegicus [1]) | Amount delivered (Rattus norvegicus [7]) | further results
1 | CC(C)C[C@H](NC(=O)C1CCCC(C)C1)C(=O)O (stereo partly drawn) | -13.69 |  | 
2 | O=C(N[C@H](C(=O)O)c1ccccc1)C1CCCCC1 |  |  | Amount delivered (Rattus norvegicus [2]): 3808 pg/mL; Amount delivered (Rattus norvegicus [3]): 2598 pg/mL; inhibition [4]: 44%; Amount delivered (Rattus norvegicus [5]): 434 pg/mL
3 | CC(C)C[C@H](NC(=O)c1ccccc1)C(=O)O | -12.9 |  | 
4 | CC(C)C[C@H](NC(=O)C1CC1)C(=O)O |  |  | Ca2+ reduction (Rattus norvegicus [6]): -3.87
5 | O=C(N[C@H](C(=O)O)c1ccccc1)C1CCCCCC1 |  | 4066 pg/mL | 
6 | O=C(CCC1CCCCC1)N[C@H](C(=O)O)c1ccccc1 |  | 3026 pg/mL | 
7 | O=C(N[C@H](C(=O)O)c1ccccc1)c1ccccc1O |  | 757 pg/mL | 
8 | CC(C)C[C@H](NC(=O)c1ccc([N+](=O)[O-])cc1)C(=O)O | -11.8 |  | 
9 | CC(C)C[C@H](NC(=O)C1CCCCC1C)C(=O)O (stereo partly drawn) | -18.27 |  | 
10 | COc1cccc(C(=O)N[C@@H](CC(C)C)C(=O)O)c1 |  |  | Ca2+ reduction (Rattus norvegicus [6]): -7.9
11 | CC(C)C[C@@H](NC(=O)C1CCCCC1)C(=O)O | -18.32 |  | 
12 | O=C(N[C@H](C(=O)O)c1ccccc1)C1CCCC1 |  | 4707 pg/mL | 
13 | O=C(N[C@@H](Cc1ccc(O)cc1)C(=O)O)C1CCCCC1 |  | 3422 pg/mL | 
14 | O=C(N[C@H](C(=O)O)c1ccccc1)c1ccccc1 |  | 8427 pg/mL | 
15 | CC(C)C[C@H](NC(=O)c1ccccc1[N+](=O)[O-])C(=O)O | -6.61 |  | 
16 | CCC(C)[C@H](NC(=O)C1CCCCC1)C(=O)O (stereo partly drawn) |  | 340 pg/mL | 
17 | CC(C)C[C@H](NC(=O)C1CCCCC1)C(=O)O.N=C(N)NCCC[C@H](NC(=O)C1CCCCC1)C(=O)O.O=C(N[C@@H](Cc1ccc(O)cc1)C(=O)O)C1CCCCC1 | -33.9 |  | 
18 | CC(C)C[C@H](NC(=O)C1CCCCCC1)C(=O)O | -19.76 |  | 
19 | NCCCC[C@H](NC(=O)C1CCCCC1)C(=O)O |  | 3340 pg/mL | 
20 | CC(C)C[C@H](NC(=O)C1CCC(C)CC1)C(=O)O (stereo partly drawn) | -15.52 |  | 
21 | NC(=O)NCCC[C@H](NC(=O)C1CCCCC1)C(=O)O |  | 1922 pg/mL | 
22 | CC(C)C[C@H](NC(=O)C1CCCCC1)C(=O)O | -21.82 |  | inhibition [8]: 39%
23 | CC(C)C[C@H](NC(=O)C1CCCCC1C(=O)O)C(=O)O (stereo partly drawn) |  |  | Ca2+ reduction (Rattus norvegicus [6]): -10.47
24 | CC(C)C[C@H](NC(=O)C1CCCC1)C(=O)O |  |  | Ca2+ reduction (Rattus norvegicus [6]): -6.28
25 | CC(C)C[C@H](NC(=O)CCC1CCCCC1)C(=O)O | -14.97 |  | 
26 | O=C(CC1CCCCC1)N[C@H](C(=O)O)c1ccccc1 |  | 6401 pg/mL | 
27 | CC(C)C[C@H](NC(=O)c1cccc([N+](=O)[O-])c1)C(=O)O | -14.5 |  | 
28 | N=C(N)NCCC[C@H](NC(=O)C1CCCCC1)C(=O)O |  | 2107 pg/mL | 
29 | O=C(N[C@@H](Cc1ccccc1)C(=O)O)C1CCCCC1 |  | 611 pg/mL | 
